Laboratory results as given in ChEMBL document CHEMBL4270612, “Discovery of dual GyrB/ParE inhibitors active against Gram-negative bacteria” (Eur J Med Chem, 2018).
Converted amounts (≈) assume the structure as drawn.

Legend:
Acinetobacter baumannii [1] = assay: Antibacterial activity against Acinetobacter baumannii ARC3658 after 24 hrs by broth microdilution method; format: functional; details: ARC3658, 24 h
Procedure, shortened: (§1)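 Broth microdilution per CLSI. Bacterial suspension adjusted to 1×10^6 CFU/mL in cation-adjusted Mueller–Hinton broth and mixed 1:1 with 2-fold serial compound dilutions. Final DMSO 2.5% v/v. Plates incubated at 35 °C with shaking at 140 rpm for 24 h.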

Pseudomonas aeruginosa [2] = assay: Antibacterial activity against Pseudomonas aeruginosa ARC3502 after 24 hrs by broth microdilution method; format: functional; details: ARC3502, 24 h
Procedure, shortened: (§2)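 Broth microdilution per CLSI. Bacterial suspension adjusted to 1×10^6 CFU/mL in cation-adjusted Mueller–Hinton broth and mixed 1:1 with 2-fold serial compound dilutions. Plates incubated at 35 °C with shaking at 140 rpm for 24 h.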

Pseudomonas aeruginosa [3] = assay: Antibacterial activity against Pseudomonas aeruginosa ARC4060 after 24 hrs by broth microdilution method; format: functional; details: ARC4060, 24 h; procedure, shortened: as §1
Klebsiella pneumoniae = assay: Antibacterial activity against Klebsiella pneumoniae ARC1865 after 24 hrs by broth microdilution method; format: functional; details: ARC1865, 24 h; procedure, shortened: as §1
Acinetobacter baumannii [4] = assay: Antibacterial activity against Acinetobacter baumannii ARC3484 after 24 hrs by broth microdilution method; format: functional; details: ARC3484, 24 h; procedure, shortened: as §2
Acinetobacter baumannii [5] = assay: Antibacterial activity against Acinetobacter baumannii ARC3492 after 24 hrs by broth microdilution method; format: functional; details: ARC3492, 24 h; procedure, shortened: as §2
Pseudomonas aeruginosa [6] = assay: Antibacterial activity against Pseudomonas aeruginosa harboring MexABCDXY deletion mutant after 24 hrs by broth microdilution method; format: functional
Procedure, shortened: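 Broth microdilution per CLSI. Bacterial suspensions adjusted to 1×10^6 CFU/mL in cation-adjusted Mueller–Hinton broth, mixed 1:1 with 2-fold serial compound dilutions (final DMSO 2.5% v/v). Incubation 35 °C, 140 rpm, 24 h.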

Pseudomonas aeruginosa [7] = assay: Antibacterial activity against Pseudomonas aeruginosa ARC3504 after 24 hrs by broth microdilution method; format: functional; details: ARC3504, 24 h; procedure, shortened: as §1
Acinetobacter baumannii [8] = assay: Antibacterial activity against Acinetobacter baumannii ARC2674 after 24 hrs by broth microdilution method; format: functional; details: ARC2674, 24 h; procedure, shortened: as §1
Acinetobacter baumannii [9] = assay: Antibacterial activity against Acinetobacter baumannii ARC2781 after 24 hrs by broth microdilution method; format: functional; details: ARC2781, 24 h; procedure, shortened: as §2
[10] = biological target: DNA topoisomerase 4 subunit B (Escherichia coli K-12, UniProt P20083); assay: Inhibition of Escherichia coli ParE
Acinetobacter baumannii [11] = assay: Antibacterial activity against Acinetobacter baumannii ARC2782 after 24 hrs by broth microdilution method; format: functional; details: ARC2782, 24 h; procedure, shortened: as §1
Pseudomonas aeruginosa [12] = assay: Antibacterial activity against Pseudomonas aeruginosa ARC4063 after 24 hrs by broth microdilution method; format: functional; details: ARC4063, 24 h; procedure, shortened: as §2
[13] = Dissociation constant, acidic pKa of compound by pH metric method; format: physicochemical
Procedure, shortened: (§3)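 Potentiometric (pH-metric) titration on an automated titrator, Gold Standard pH metric assay, run in triplicate.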

DNA gyrase subunit B = DNA gyrase subunit B (Escherichia coli, UniProt P0AES6); assay: Inhibition of Escherichia coli GyrB (1 to 220 residues) expressed in Escherichia coli BL21(DE3)
[14] = Dissociation constant, basic pKa of compound by pH metric method; format: physicochemical; procedure, shortened: as §3
Pseudomonas aeruginosa [15] = assay: Antibacterial activity against Pseudomonas aeruginosa ARC3729 after 24 hrs by broth microdilution method; format: functional; details: ARC3729, 24 h; procedure, shortened: as §1
Pseudomonas aeruginosa [16] = assay: Antibacterial activity against Pseudomonas aeruginosa ARC3509 after 24 hrs by broth microdilution method; format: functional; details: ARC3509, 24 h; procedure, shortened: as §1
[17] = Thermodynamic solubility of the compound at pH 7.4; format: physicochemical; details: buffer; for solubility thermodynamic: read-out: Therm_solubility
[18] = Dissociation constant, pKa of compound by pH metric method; format: physicochemical; procedure, shortened: as §3

DNA topoisomerase 4 subunit B, sequence (P20083 whole entry): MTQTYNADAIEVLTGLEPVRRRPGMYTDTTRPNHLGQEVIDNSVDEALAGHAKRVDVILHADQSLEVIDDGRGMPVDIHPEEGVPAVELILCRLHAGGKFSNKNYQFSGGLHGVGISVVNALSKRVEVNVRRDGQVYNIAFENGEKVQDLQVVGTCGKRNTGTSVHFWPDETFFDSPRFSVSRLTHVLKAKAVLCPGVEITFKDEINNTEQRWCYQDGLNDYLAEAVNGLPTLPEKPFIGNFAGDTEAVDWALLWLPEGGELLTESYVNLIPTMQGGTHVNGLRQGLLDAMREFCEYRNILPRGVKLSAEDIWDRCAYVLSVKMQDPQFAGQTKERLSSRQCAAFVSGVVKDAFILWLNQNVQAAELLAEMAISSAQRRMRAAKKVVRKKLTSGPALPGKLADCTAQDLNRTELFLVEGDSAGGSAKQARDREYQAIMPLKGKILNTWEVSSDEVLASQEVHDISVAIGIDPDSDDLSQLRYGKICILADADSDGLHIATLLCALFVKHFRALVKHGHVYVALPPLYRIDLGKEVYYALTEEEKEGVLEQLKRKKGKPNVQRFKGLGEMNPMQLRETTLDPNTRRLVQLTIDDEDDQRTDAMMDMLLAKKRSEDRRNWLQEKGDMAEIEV

CCNC(=O)Nc1cc(-c2nc(C3CC3)cs2)c(-c2cc(-c3n[nH]c(=O)o3)cnc2N2C3CCC2CN(C)C3)cn1
MIC (Acinetobacter baumannii [1]): 1 µg/mL (≈ 1.74 µM) | MIC (Pseudomonas aeruginosa [2]): 4 µg/mL (≈ 6.97 µM) | MIC (Pseudomonas aeruginosa [3]): 4 µg/mL (≈ 6.97 µM) | MIC (Klebsiella pneumoniae): 16 µg/mL (≈ 27.9 µM) | MIC (Acinetobacter baumannii [4]): 2 µg/mL (≈ 3.49 µM) | MIC (Acinetobacter baumannii [5]): 1 µg/mL (≈ 1.74 µM) | MIC (Pseudomonas aeruginosa [6]): 0.23 µg/mL (≈ 0.401 µM) | MIC (Pseudomonas aeruginosa [7]): 4 µg/mL (≈ 6.97 µM) | MIC (Acinetobacter baumannii [8]): 4 µg/mL (≈ 6.97 µM) | MIC (Acinetobacter baumannii [9]): 0.25 µg/mL (≈ 0.436 µM) | IC50 [10]: 3 nM | MIC (Acinetobacter baumannii [11]): 1 µg/mL (≈ 1.74 µM) | MIC (Pseudomonas aeruginosa [12]): 4 µg/mL (≈ 6.97 µM) | pKa [13]: 6.7 | IC50 (DNA gyrase subunit B): 2 nM | pKa [14]: 7.9 | MIC (Pseudomonas aeruginosa [15]): 4 µg/mL (≈ 6.97 µM) | MIC (Pseudomonas aeruginosa [16]): 4 µg/mL (≈ 6.97 µM) | solubility thermodynamic [17]: 65.8 µM (≈ 37.7 µg/mL)

CCNC(=O)Nc1cc(-c2nc(C(F)(F)F)cs2)c(-c2cc3ncccc3nc2N2C3CCC2CN(C)C3)cn1
MIC (Acinetobacter baumannii [1]): 2 µg/mL (≈ 3.52 µM) | MIC (Pseudomonas aeruginosa [2]): 16 µg/mL (≈ 28.1 µM) | MIC (Pseudomonas aeruginosa [3]): 16 µg/mL (≈ 28.1 µM) | pKa [18]: 7.8 | MIC (Klebsiella pneumoniae): 64 µg/mL (≈ 113 µM) | MIC (Acinetobacter baumannii [4]): 4 µg/mL (≈ 7.03 µM) | MIC (Acinetobacter baumannii [5]): 2 µg/mL (≈ 3.52 µM) | MIC (Pseudomonas aeruginosa [6]): 0.56 µg/mL (≈ 0.985 µM) | MIC (Pseudomonas aeruginosa [7]): 32 µg/mL (≈ 56.3 µM) | MIC (Acinetobacter baumannii [8]): 4 µg/mL (≈ 7.03 µM) | MIC (Acinetobacter baumannii [9]): 0.5 µg/mL (≈ 0.879 µM) | IC50 [10]: 14 nM | MIC (Acinetobacter baumannii [11]): 2 µg/mL (≈ 3.52 µM) | MIC (Pseudomonas aeruginosa [12]): 16 µg/mL (≈ 28.1 µM) | IC50 (DNA gyrase subunit B): 7 nM | MIC (Pseudomonas aeruginosa [15]): 8 µg/mL (≈ 14.1 µM) | MIC (Pseudomonas aeruginosa [16]): 16 µg/mL (≈ 28.1 µM) | Therm_solubility ([17]; BLD = below limit of detection): Bld

CCNC(=O)Nc1cc(-c2nc(C(F)(F)F)cs2)c(-c2cc(-c3n[nH]c(=O)o3)cnc2N2C3CCC2CN(C)C3)cn1
MIC (Acinetobacter baumannii [1]): 1 µg/mL (≈ 1.66 µM) | MIC (Pseudomonas aeruginosa [2]): 8 µg/mL (≈ 13.3 µM) | MIC (Pseudomonas aeruginosa [3]): 8 µg/mL (≈ 13.3 µM) | MIC (Klebsiella pneumoniae): 32 µg/mL (≈ 53.2 µM) | MIC (Acinetobacter baumannii [4]): 2 µg/mL (≈ 3.32 µM) | MIC (Acinetobacter baumannii [5]): 1 µg/mL (≈ 1.66 µM) | MIC (Pseudomonas aeruginosa [6]): 0.3 µg/mL (≈ 0.499 µM) | MIC (Pseudomonas aeruginosa [7]): 8 µg/mL (≈ 13.3 µM) | MIC (Acinetobacter baumannii [8]): 4 µg/mL (≈ 6.65 µM) | MIC (Acinetobacter baumannii [9]): 0.25 µg/mL (≈ 0.416 µM) | IC50 [10]: 4 nM | MIC (Acinetobacter baumannii [11]): 1 µg/mL (≈ 1.66 µM) | MIC (Pseudomonas aeruginosa [12]): 8 µg/mL (≈ 13.3 µM) | pKa [13]: 6.7 | IC50 (DNA gyrase subunit B): 6 nM | pKa [14]: 7.8 | MIC (Pseudomonas aeruginosa [15]): 4 µg/mL (≈ 6.65 µM) | MIC (Pseudomonas aeruginosa [16]): 8 µg/mL (≈ 13.3 µM) | solubility thermodynamic [17]: 1490 µM (≈ 896 µg/mL)
